Assay results published in ChEMBL document CHEMBL1135483, “N-Substituted 4-amino-3,3-dipropyl-2(3H)-furanones: new positive allosteric modulators of the GABA(A) receptor sharing electrophysiological properties with the anticonvulsant loreclezole” (2002).

Assays:
[1] = molecular target: T1, GABA-A receptor; alpha-1/beta-2/gamma-2 (Rattus norvegicus) (UniProt P18508+P62813+P63138); assay: (§1) Percent stimulation of GABA-induced currents in Xenopus Oocytes expressing rat GABA-A receptor alpha-1-beta-2-gamma-2 subunits at 200 uM; assay type: functional, cell-based
How it was run: (§2)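 Oocytes expressing recombinant rat α1β2γ2 GABA-A receptors (cRNA injected in 5 mM K-Hepes, pH 6.8) were recorded by two-electrode voltage clamp at -80 mV in 90 mM NaCl, 1 mM KCl, 1 mM MgCl2, 1 mM CaCl2, 10 mM Na-Hepes, pH 7.4. Compound was co-applied with GABA at 2-4% of maximal current for 20 s, then 4 min washout. Values are the mean of three assays ± SEM.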

[2] = molecular target: T2, GABA-A receptor; anion channel (Rattus norvegicus) (UniProt O09028+P15431+P18506+P18508+P19969+P20236+P23574+P23576+P28471+P28473+P30191+P62813+P63079+P63138+Q91ZM7+Q9ES14); assay: Displacement of [3H]flunitrazepam from GABA-A receptor of rat brain membranes at 100 uM; assay type: cell membranes; conditions: Membrane
How it was run: (§3)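 Cerebellar or forebrain rat membranes, about 1 mg/mL protein, were incubated 90 min at 4 °C with 2 nM [3H]flunitrazepam in 50 mM Tris-citrate pH 7.4 with 150 mM NaCl. Nonspecific binding was set with 10 µM diazepam. Samples were filtered on GF/B and counted by scintillation. Result is % displacement or stimulation; at least three experiments in triplicate.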

[3] = molecular target: T2, GABA-A receptor; anion channel (Rattus norvegicus); assay: Displacement of [35S]TBPS from Gamma-aminobutyric acid A (GABA-A) receptor of rat brain membranes at 100 uM; assay type: cell membranes; conditions: Membrane
How it was run: (§4)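 Rat cerebellum or forebrain (brain minus cerebellum) membranes, about 1 mg/mL protein, were incubated with 2 nM [35S]-TBPS in 50 mM Tris-citrate pH 7.4 plus 200 mM NaBr for 180 min at room temperature. Nonspecific binding was defined with 10 µM TBPS. Samples were filtered on GF/B and counted by scintillation. Result is % displacement; at least three experiments in triplicate.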

[4] = molecular target: T2, GABA-A receptor; anion channel (Rattus norvegicus); assay: (§5) Displacement of [3H]muscimol from Gamma-aminobutyric acid A (GABA-A) receptor of rat brain membranes at 100 uM; assay type: cell membranes; conditions: Membrane
How it was run: as §3, with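 “[3H]muscimol” for “[3H]flunitrazepam”, “taken” for “set”, “GABA. Filters” for “diazepam. Samples”, “rinsed twice with ice-cold buffer” for “filtered on GF/B”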

[5] = molecular target: T1, GABA-A receptor; alpha-1/beta-2/gamma-2 (Rattus norvegicus); assay: Percent stimulation of GABA-induced currents in Xenopus Oocytes expressing rat GABA-A receptor alpha-1-beta-2-gamma-2 subunits at 50 uM; assay type: functional, cell-based
How it was run: (§6)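 Xenopus laevis oocytes were injected with cRNA for rat receptor subunits and recorded by two-electrode voltage clamp at -80 mV. Bath was 90 mM NaCl, 1 mM KCl, 1 mM MgCl2, 1 mM CaCl2, 10 mM Na-Hepes pH 7.4. GABA giving about 2-4% of maximal current was applied for 20 s alone or with compound, with 4 min washout. Result is % change in current; average of three.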

Rattus norvegicus [6] = organism: Rattus norvegicus; assay: Displacement of [35S]TBPS from Gamma-aminobutyric acid A (GABA-A) receptor of rat forebrain tissue at 100 uM; how it was run: as §4
Rattus norvegicus [7] = organism: Rattus norvegicus; assay: Displacement of [35S]-TBPS from Gamma-aminobutyric acid A (GABA-A) receptor of rat cerebellar tissue at 100 uM; how it was run: as §4
[8] = molecular target: T1, GABA-A receptor; alpha-1/beta-2/gamma-2 (Rattus norvegicus); assay: Percent stimulation of GABA-induced currents in Xenopus Oocytes expressing rat GABA-A receptor alpha-1-beta-2-gamma-2 subunits at 2 uM; assay type: functional, cell-based; how it was run: as §2
[9] = tested on: GABA-A receptor alpha-1/beta-2 (Rattus norvegicus); assay: Percent stimulation of GABA-induced currents in Xenopus Oocytes expressing rat GABA-A receptor alpha-1-beta-2 subunits at 100 uM
[10] = molecular target: T2, GABA-A receptor; anion channel (Rattus norvegicus); assay: Displacement of [3H]-muscimol from Gamma-aminobutyric acid A (GABA-A) receptor of Rat forebrain at 100 uM
How it was run: as §3, with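 “[3H]muscimol” for “[3H]flunitrazepam”, “taken” for “set”, “GABA. Filters” for “diazepam. Samples”, “rinsed twice with ice-cold buffer” for “filtered on GF/B”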

[11] = molecular target: T1, GABA-A receptor; alpha-1/beta-2/gamma-2 (Rattus norvegicus); assay: Percent stimulation of GABA-induced currents in Xenopus Oocytes expressing rat GABA-A receptor alpha-1-beta-2-gamma-2 subunits at 20 uM; assay type: functional, cell-based; how it was run: as §6
[12] = Percent stimulation of GABA-induced currents in Xenopus Oocytes expressing mutant rat GABA-A receptor alpha-1-beta-2(N265S) subunits at 100 uM; assay type: functional; how it was run: as §6
[13] = molecular target: T1, GABA-A receptor; alpha-1/beta-2/gamma-2 (Rattus norvegicus); assay: as §1; assay type: functional, cell-based; how it was run: as §2; remark: listed apart in the source
[14] = molecular target: T1, GABA-A receptor; alpha-1/beta-2/gamma-2 (Rattus norvegicus); assay: Percent stimulation of GABA-induced currents in Xenopus Oocytes expressing rat GABA-A receptor alpha-1-beta-2-gamma-2 subunits at 100 uM; assay type: functional, cell-based; how it was run: as §6
[15] = molecular target: T1, GABA-A receptor; alpha-1/beta-2/gamma-2 (Rattus norvegicus); assay: Percent stimulation of GABA-induced currents in Xenopus Oocytes expressing rat GABA-A receptor alpha-1-beta-2-gamma-2 subunits at 5 uM; assay type: functional, cell-based; how it was run: as §6
[16] = molecular target: T1, GABA-A receptor; alpha-1/beta-2/gamma-2 (Rattus norvegicus); assay: as §1; assay type: functional, cell-based; how it was run: as §2; remark: listed apart in the source
[17] = molecular target: T2, GABA-A receptor; anion channel (Rattus norvegicus); assay: Displacement of [3H]flunitrazepam from GABA-A receptor of rat cerebellar tissues at 100 uM; assay type: protein-complex assay; how it was run: as §3
[18] = molecular target: T2, GABA-A receptor; anion channel (Rattus norvegicus); assay: Displacement of [3H]flunitrazepam from GABA-A receptor of rat forebrain tissue at 100 uM; how it was run: as §3
Rattus norvegicus [19] = organism: Rattus norvegicus; assay: as §5; assay type: cell membranes; conditions: Membrane
How it was run: as §3, with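 “[3H]muscimol” for “[3H]flunitrazepam”, “taken” for “set”, “GABA. Filters” for “diazepam. Samples”, “rinsed twice with ice-cold buffer” for “filtered on GF/B”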

SMILES | Stimulation [1] | Displacement [2] | Displacement [3] | Displacement [4] | other results
CCCC1(CCC)C(=O)OC[C@H]1NS(=O)(=O)c1ccc(OC)cc1 (racemic) | -22% | 0% | 80% | 0% | –
CCCC1(CCC)C(=O)OC[C@H]1NS(=O)(=O)c1ccc2ccccc2c1 (racemic) | – | 0% | 75% | 0% | Stimulation [5]: 4%
O=C1C[C@H](NC(=O)OCc2ccccc2)CO1 (racemic) | 47% | – | – | – | –
CCCC1(CCC)C(=O)OC[C@H]1NS(=O)(=O)c1ccc(C(F)(F)F)cc1 (racemic) | -44% | -20% | – | 0% | Displacement (Rattus norvegicus [6]): 70%; Displacement (Rattus norvegicus [7]): 40%
O=C1C[C@H](NCc2ccccc2)CO1 (racemic) | 0% | – | – | – | –
CCCC1(CCC)C(=O)OC[C@H]1NC(=O)OC(C)(C)C (racemic) | 46% | – | – | – | –
CCCC1(CCC)C(=O)OC[C@H]1NC(=O)c1ccccc1 (racemic) | 420% | -15% | 65% | – | Stimulation [8]: 17%; Stimulation [9]: 557%; Displacement [10]: 0%; Stimulation [11]: 207%; Stimulation [12]: 648%; Stimulation [13]: 420%
CCCC1(CCC)C(=O)OC[C@H]1NC(=O)OCc1ccccc1 | – | – | – | – | Stimulation [14]: 104%
C=CC[C@H]1C(=O)OC[C@H]1NCc1ccccc1 (racemic) | 73% | 0% | 60% | 0% | –
CCCC1(CCC)C(=O)OC[C@H]1NS(=O)(=O)c1cccs1 (racemic) | -16% | – | – | – | –
CCCC1(CCC)C(=O)OC[C@H]1NC(=O)Oc1ccccc1 (racemic) | 330% | -25% | 75% | – | Displacement [10]: 0%
C=CCC1(CC=C)C(=O)OC[C@H]1NCc1ccccc1 (racemic) | 115% | -14% | 60% | 0% | –
C=CC[C@@H]1C(=O)OC[C@H]1NCc1ccccc1 (racemic) | -1% | – | – | – | –
CCCC1(CCC)C(=O)OC[C@H]1NS(=O)(=O)c1ccc(Cl)cc1 (racemic) | – | -25% | 85% | 0% | Stimulation [15]: 23%
CCCC1(CCC)C(=O)OC[C@@H]1NC(=O)OCc1ccccc1 (stereo in doubt) | – | 0% | 70% | 0% | Stimulation [14]: 279%
CCCC1(CCC)C(=O)OC[C@H]1NS(=O)(=O)N(C)C (racemic) | -1% | – | – | – | –
CCCC1(CCC)C(=O)OC[C@H]1NC(=O)OCC (racemic) | 426% | 0% | 30% | 0% | –
CCCC1(CCC)C(=O)OC[C@@H]1NC(=O)OCc1ccccc1 [listing 1 of 2 here] | – | – | – | – | Stimulation [9]: 324%; Stimulation [14]: 279%
CCC1(C)CCSC1=O (centres undefined) | 352% | 0% | 25% | 0% | Stimulation [8]: 10%; Stimulation [11]: 39%; Stimulation [16]: 192%; Stimulation [13]: 386%
CCCC1(CCC)C(=O)OC[C@@H]1NC(=O)OCc1ccccc1 [listing 2 of 2 here] | – | – | – | – | Stimulation [12]: 123%
C=CCOC(=O)N[C@@H]1COC(=O)C1(CCC)CCC (racemic) | 765% | – | 50% | – | Stimulation [8]: 26%; Stimulation [9]: 2130%; Stimulation [17]: 0%; Stimulation [11]: 229%; Stimulation [18]: 15%; Stimulation [12]: 627%; Displacement (Rattus norvegicus [19]): 0%; Stimulation [13]: 765%
